Results on 23 compounds are retold here after ChEMBL document CHEMBL1154751, “Evaluation of di-sansalvamide A derivatives: synthesis, structure-activity relationship, and mechanism of action” (J Med Chem, 2009).

Residues, ends and D or L forms follow the SMILES beside them.

One assay concerns HCT-116. Description: Growth inhibition of human HCT116 cells at 5 uM after 24 hrs by [3H]thymidine uptake assay. It counts as functional. The following applies: read-out: GI.
Assay [1] can be described thus: Growth inhibition of human PL45 cells at 5 uM after 24 hrs by [3H]thymidine uptake assay. It counts as functional. The following applies: read-out: GI.
Assay [2] is described as follows: Inhibition of HSP90.
Assay [3] in a line: Growth inhibition of Pancreatic cancer cells. It counts as functional, cell-based. Particulars: Cancer cell lines.
A short description of assay [4]: Cytotoxicity against human K2 O/E cells over expressing tetracycline inducible IP6K2 protein assessed as cell survival. Type of assay: functional. Put shortly:
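Stable tetracycline-inducible Myc-IP6K2 HEK293 line. IP6K2 overexpression induced with 1 μg/mL tetracycline for 24 h; wild-type control cells got vehicle alone. Cells then exposed to 25 nM drug or DMSO (no drug) for 48 h. Viability read by CCK-8 assay and expressed relative to control set at 100%.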

The nature of assay [5]: Potency index, ratio of novobiocin IC50 to compound IC50 for HSP90 HSP90.

With `CC(C)C[C@@H]1NC(=O)[C@H](Cc2ccccc2)NC(=O)[C@@H](CC(C)C)NC(=O)[C@@H](C(C)C)NC(=O)[C@H](CC(C)C)NC(=O)[C@@H](CC(C)C)NC(=O)[C@@H](Cc2ccccc2)NC(=O)[C@@H](CC(C)C)NC(=O)[C@@H](C(C)C)NC(=O)[C@@H](CC(C)C)NC1=O`, the inhibition of growth at 5 µM with HCT-116 amounted to 0%; in assay [1], 17%.

Take `CC(C)C[C@@H]1NC(=O)[C@H](C(C)C)NC(=O)[C@@H](CC(C)C)NC(=O)[C@@H](CC(C)C)NC(=O)[C@H](Cc2ccccc2)NC(=O)[C@H](CC(C)C)NC(=O)[C@H](C(C)C)NC(=O)[C@@H](CC(C)C)NC(=O)[C@@H](CC(C)C)NC(=O)[C@H](Cc2ccccc2)NC1=O`: the inhibition of growth at 5 µM is 0% with HCT-116 and 48% in assay [1].

Regarding `CO[C@@H]1[C@@H](OC(N)=O)[C@@H](O)[C@H](Oc2ccc3c(O)c(NC(=O)c4ccc(O)c(CC=C(C)C)c4)c(=O)oc3c2C)OC1(C)C` [NOVOBIOCIN], the midpoint of the response in assay [2], the EC50, lay at 100000 nM.

For `CC(C)C[C@@H]1NC(=O)[C@H](Cc2ccccc2)NC(=O)[C@@H](CC(C)C)NC(=O)[C@@H](C(C)C)NC(=O)[C@@H](CC(C)C)NC(=O)[C@H](CC(C)C)NC(=O)[C@@H](Cc2ccccc2)NC(=O)[C@@H](CC(C)C)NC(=O)[C@@H](C(C)C)NC(=O)[C@H](CC(C)C)NC1=O`, the inhibition of growth at 5 µM in the assay with HCT-116 came to 0%; in assay [1] it was 15%.

With `CC(C)C[C@@H]1NC(=O)[C@H](Cc2ccccc2)NC(=O)[C@@H](CC(C)C)NC(=O)[C@@H](C(C)C)NC(=O)[C@@H](CC(C)C)NC(=O)[C@H](CC(C)C)NC(=O)[C@@H](Cc2ccccc2)NC(=O)[C@@H](CC(C)C)NC(=O)[C@@H](C(C)C)NC(=O)[C@@H](CC(C)C)NC1=O`, the inhibition of growth at 5 µM in the assay with HCT-116 was 0%; in assay [1], 12%.

For the compound `CC(C)C[C@@H]1NC(=O)[C@H](CC(C)C)NC(=O)[C@@H](Cc2ccccc2)NC(=O)[C@H](CC(C)C)NC(=O)[C@H](C(C)C)NC(=O)[C@H](CC(C)C)NC(=O)[C@H](CC(C)C)NC(=O)[C@@H](Cc2ccccc2)NC(=O)[C@H](CC(C)C)NC(=O)[C@H](C(C)C)NC1=O`, the inhibition of growth at 5 µM was 0% in the assay on HCT-116 and 11% in assay [1].

For the compound `CC(C)C[C@@H]1NC(=O)[C@H](CC(C)C)NC(=O)[C@@H](Cc2ccccc2)NC(=O)[C@@H](CC(C)C)NC(=O)[C@@H](C(C)C)NC(=O)[C@@H](CC(C)C)NC(=O)[C@H](CC(C)C)NC(=O)[C@@H](Cc2ccccc2)NC(=O)[C@@H](CC(C)C)NC(=O)[C@@H](C(C)C)NC1=O`, the inhibition of growth at 5 µM in the assay with HCT-116 came to 0%; in assay [1], 8%.

As to `CC(C)C[C@@H]1NC(=O)[C@H](Cc2ccccc2)NC(=O)[C@H](CC(C)C)NC(=O)[C@H](C(C)C)NC(=O)[C@@H](CC(C)C)NC(=O)[C@H](CC(C)C)NC(=O)[C@H](Cc2ccccc2)NC(=O)[C@H](CC(C)C)NC(=O)[C@H](C(C)C)NC(=O)[C@@H](CC(C)C)NC1=O`, the inhibition of growth at 5 µM in the assay on HCT-116 is 0%; in assay [1], 12%.

Consider `CC(C)C[C@@H]1NC(=O)[C@H](CC(C)C)NC(=O)[C@@H](Cc2ccccc2)NC(=O)[C@@H](CC(C)C)NC(=O)[C@@H](C(C)C)NC(=O)[C@H](CC(C)C)NC(=O)[C@H](CC(C)C)NC(=O)[C@@H](Cc2ccccc2)NC(=O)[C@@H](CC(C)C)NC(=O)[C@@H](C(C)C)NC1=O`, for which the inhibition of growth at 5 µM is 0% with HCT-116 and 10% in assay [1].

In the case of `CC(C)C[C@@H]1NC(=O)[C@H](Cc2ccccc2)NC(=O)[C@@H](CC(C)C)NC(=O)[C@@H](C(C)C)NC(=O)[C@@H](CC(C)C)NC(=O)[C@H](CC(C)C)NC(=O)[C@H](Cc2ccccc2)NC(=O)[C@@H](CC(C)C)NC(=O)[C@@H](C(C)C)NC(=O)[C@@H](CC(C)C)NC1=O`, the inhibition of growth at 5 µM in the assay on HCT-116 was determined as 17%; in assay [1] it was 21%.

On to `CC(C)C[C@@H]1NC(=O)[C@H](Cc2ccccc2)NC(=O)[C@@H](CC(C)C)NC(=O)[C@@H](C(C)C)NC(=O)[C@H](CC(C)C)NC(=O)[C@H](CC(C)C)NC(=O)[C@@H](Cc2ccccc2)NC(=O)[C@@H](CC(C)C)NC(=O)[C@@H](C(C)C)NC(=O)[C@H](CC(C)C)NC1=O`, for which the values for the inhibition of growth at 5 µM (with HCT-116; in assay [1]) were 0% and 7%, respectively.

In the case of `CC(C)C[C@@H]1NC(=O)[C@H](Cc2ccccc2)NC(=O)[C@@H](CC(C)C)NC(=O)[C@H](C(C)C)NC(=O)[C@@H](CC(C)C)NC(=O)[C@H](CC(C)C)NC(=O)[C@H](Cc2ccccc2)NC(=O)[C@@H](CC(C)C)NC(=O)[C@H](C(C)C)NC(=O)[C@@H](CC(C)C)NC1=O`, the inhibition of growth at 5 µM came to 0% with HCT-116 and 9% in assay [1].

As to `CC(C)C[C@@H]1NC(=O)[C@H](Cc2ccccc2)NC(=O)[C@@H](CC(C)C)NC(=O)[C@@H](C(C)C)NC(=O)[C@H](CC(C)C)NC(=O)[C@H](CC(C)C)NC(=O)[C@H](Cc2ccccc2)NC(=O)[C@@H](CC(C)C)NC(=O)[C@@H](C(C)C)NC(=O)[C@H](CC(C)C)NC1=O`, the inhibition of growth at 5 µM (in the assay with HCT-116; in assay [1]) was 99% in each case. This compound had an IC50 in assay [3] of 1 nM. In addition, the concentration for a half-maximal effect (EC50) in assay [2] was determined as 2 nM. Moreover, the Survival in assay [4] stood at 3%. Besides, in assay [5], the Ratio IC50 came to 50000.

As to `CC(C)C[C@@H]1NC(=O)[C@H](Cc2ccccc2)NC(=O)[C@@H](Cc2ccccc2)N(C)C(=O)[C@@H](C(C)C)NC(=O)[C@H](CC(C)C)NC(=O)[C@H](CC(C)C)NC(=O)[C@H](Cc2ccccc2)NC(=O)[C@@H](Cc2ccccc2)N(C)C(=O)[C@@H](C(C)C)NC(=O)[C@H](CC(C)C)NC1=O`, the inhibition of growth at 5 µM in the assay on HCT-116 worked out at 0%; in assay [1] it was 10%.

On to `CC(C)C[C@@H]1NC(=O)[C@H](Cc2ccccc2)NC(=O)[C@H](CC(C)C)NC(=O)[C@@H](C(C)C)NC(=O)[C@H](CC(C)C)NC(=O)[C@H](CC(C)C)NC(=O)[C@H](Cc2ccccc2)NC(=O)[C@H](CC(C)C)NC(=O)[C@@H](C(C)C)NC(=O)[C@H](CC(C)C)NC1=O`, for which the inhibition of growth at 5 µM came to 0% with HCT-116 and 30% in assay [1].

In the case of `CC(C)C[C@@H]1NC(=O)[C@H](Cc2ccccc2)NC(=O)[C@H](CC(C)C)NC(=O)[C@@H](C(C)C)NC(=O)[C@@H](CC(C)C)NC(=O)[C@H](CC(C)C)NC(=O)[C@H](Cc2ccccc2)NC(=O)[C@H](CC(C)C)NC(=O)[C@@H](C(C)C)NC(=O)[C@@H](CC(C)C)NC1=O`, the figures for the inhibition of growth at 5 µM (in the assay on HCT-116; in assay [1]) were 0% and 25%, respectively.

Turning to `CC(C)C[C@@H]1NC(=O)[C@H](Cc2ccccc2)NC(=O)[C@H](CC(C)C)NC(=O)[C@H](C(C)C)NC(=O)[C@H](CC(C)C)NC1=O` (cyclo(FLLVL)), the inhibition of growth at 5 µM came out at 33% in the assay with HCT-116 and 25% in assay [1].

Consider `CC(C)C[C@@H]1NC(=O)[C@H](Cc2ccccc2)NC(=O)[C@@H](Cc2ccccc2)NC(=O)[C@@H](C(C)C)NC(=O)[C@H](CC(C)C)NC(=O)[C@H](CC(C)C)NC(=O)[C@H](Cc2ccccc2)NC(=O)[C@@H](Cc2ccccc2)NC(=O)[C@@H](C(C)C)NC(=O)[C@H](CC(C)C)NC1=O`, for which the inhibition of growth at 5 µM with HCT-116 was determined as 16%; in assay [1], 13%.

For the compound `CC(C)C[C@@H]1NC(=O)[C@H](Cc2ccccc2)NC(=O)[C@@H](CC(C)C)NC(=O)[C@@H](C(C)C)NC(=O)[C@H](CC(C)C)NC(=O)[C@@H](CC(C)C)NC(=O)[C@H](Cc2ccccc2)NC(=O)[C@@H](CC(C)C)NC(=O)[C@@H](C(C)C)NC(=O)[C@@H](CC(C)C)NC1=O`, the inhibition of growth at 5 µM in the assay on HCT-116 was determined as 0%; in assay [1], 4%.

Regarding `CC(C)C[C@@H]1NC(=O)[C@H](C(C)C)NC(=O)[C@H](CC(C)C)NC(=O)[C@@H](CC(C)C)NC(=O)[C@@H](Cc2ccccc2)NC(=O)[C@H](CC(C)C)NC(=O)[C@H](C(C)C)NC(=O)[C@H](CC(C)C)NC(=O)[C@@H](CC(C)C)NC(=O)[C@@H](Cc2ccccc2)NC1=O`, the results for the inhibition of growth at 5 µM (with HCT-116; in assay [1]) were 0% and 12%, respectively.

Take `CC(C)C[C@@H]1NC(=O)[C@H](CC(C)C)NC(=O)[C@@H](Cc2ccccc2)NC(=O)[C@@H](CC(C)C)NC(=O)[C@H](C(C)C)NC(=O)[C@H](CC(C)C)NC(=O)[C@H](CC(C)C)NC(=O)[C@@H](Cc2ccccc2)NC(=O)[C@@H](CC(C)C)NC(=O)[C@H](C(C)C)NC1=O`: the inhibition of growth at 5 µM in the assay with HCT-116 turned out to be 0%; in assay [1], 36%.

As to `CC(C)C[C@@H]1NC(=O)[C@H](C(C)C)NC(=O)[C@@H](CC(C)C)NC(=O)[C@@H](Cc2ccccc2)NC(=O)[C@H](Cc2ccccc2)NC(=O)[C@H](CC(C)C)NC(=O)[C@H](C(C)C)NC(=O)[C@@H](CC(C)C)NC(=O)[C@@H](Cc2ccccc2)NC(=O)[C@H](Cc2ccccc2)NC1=O`, the inhibition of growth at 5 µM with HCT-116 turned out to be 0%; in assay [1], 10%.

For `CC(C)C[C@@H]1NC(=O)[C@@H](Cc2ccccc2)NC(=O)[C@@H](CC(C)C)NC(=O)[C@@H](C(C)C)NC(=O)[C@@H](CC(C)C)NC(=O)[C@H](CC(C)C)NC(=O)[C@@H](Cc2ccccc2)NC(=O)[C@@H](CC(C)C)NC(=O)[C@@H](C(C)C)NC(=O)[C@@H](CC(C)C)NC1=O`, the inhibition of growth at 5 µM in the assay on HCT-116 was determined as 40%; in assay [1], 79%.

In general, EC50 refers to the midpoint of the concentration-response curve. Low readings indicate an effect from little substance, high ones a need for much substance. A word on the IC50: it is the midpoint of a concentration-inhibition curve. A lower IC50 goes with greater potency in that assay.
